Test results reported in publication PMC9828401 (Acta Biochimica et Biophysica Sinica, 2022).
Entries after “also recorded” stand apart in the source; their conditions may differ. Read-outs that look alike come from different tables or passages of the source. Ends that are not written are not given here.

Experiments:
[1] = tested on: M-PAC1R(Cys25/Ala25)-eGFP; experiment: Confocal microscopy of nuclear translocation of M-PAC1R; type: cell-based, mouse; settings: 1 μM, 15 min
Outline: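 CHO-K1 cells stably expressing C-terminally eGFP-tagged PAC1-R Cys25/Ala25 mutant, from lipofection, G418 (0.8–1 mg/mL) selection and limiting-dilution cloning; at least three clones with similar receptor levels run in parallel. Cells grown in 10% FBS medium at 37°C, 5% CO₂. Exposed to 1 μM test compound or none for 15 min; eGFP imaged by confocal microscopy (ex 488 nm, em 545 nm). ≥3 replicates, repeated three times.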

[2] = tested on: PAC1-R; settings: cited from earlier work
[3] = tested on: PAC1-EC1; settings: PAC1-EC1 pre-saturated with PACAP(28–38); previous study; ref [19]; cited from earlier work
[4] = tested on: PAC1R-eGFP; experiment: Confocal microscopy of nuclear translocation of PAC1R-eGFP in PAC1R-CHO cells; type: cell-based, mouse; settings: 1 μM, 15 min, vs control cells
Outline: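 CHO-K1 cells (DMEM, 10% FBS, 37°C, 5% CO₂) stably transfected with C-terminally eGFP-tagged wild-type or Cys25Ala PAC1-R, selected with G418 (0.8–1 mg/mL) and cloned by limiting dilution; at least three matched clones were used. Cells were exposed to 1 μM test compound for 15 min, then imaged by confocal microscopy (ex 488/em 545 nm). Translocation was taken as nuclear/whole-cell fluorescence, with ≥3 replicates repeated three times.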

[5] = tested on: PAC1-R promoter sequence (−2019 bp to −1739 bp); experiment: ChIP-PCR, PAC1-R promoter sequence, RGC-5 cells; type: cell-based, mouse; settings: RGC-5, 1 μM, 15 min; antibody to PAC1-R C-terminus; 280 bp product
[6] = tested on: RGC-5 cells; experiment: TUNEL assay, MPP-treated RGC-5 cells; type: cell-based, mouse; settings: 8 mM MPP; for TUNEL signal (MPP-induced apoptosis): pre-treatment with 10 μM peptide
[7] = tested on: PAC1-R; experiment: Western blot of PAC1-R in RGC-5 cells; type: cell-based, mouse; settings: for PAC1-R expression by Western blot: 0.1 μM to 100 μM
Outline: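 RGC-5 cells (F12, 10% FBS) were treated for 30 min with test compound (0.01–100 μM), with or without 50 μM 2-bromopalmitate; controls received serum-free medium. Blots were run by SDS-PAGE/PVDF, probed with rabbit anti-PAC1-R (C-terminal aa 506–525) and anti-β-actin, and detected with HRP-ECL.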

[8] = tested on: RGC-5 cells; experiment: MTT cell viability assay, MPP-treated RGC-5 PD cell model; type: cell-based, mouse; settings: for protection against decrease of cell viability induced by MPP: 0.1–100 μM, 2 h before 8 mM MPP
Outline: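 RGC-5 cells were seeded at 4×10⁴ per well and pretreated with test compound (0.1–100 μM) for 2 h before 8 mM MPP. After 24 h, MTT (0.5 mg/mL) was added for 4 h and formazan was dissolved in isopropanol. Readout was OD₅₇₀, expressed as % of cells without MPP. At least four parallel replicates, repeated three times.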

[9] = tested on: PACAP promoter sequence (−858 bp to −536 bp); experiment: ChIP-PCR, PACAP promoter sequence, RGC-5 cells; type: cell-based, mouse; settings: RGC-5, 1 μM, 15 min; antibody to PAC1-R C-terminus; 320 bp product
[10] = tested on: PACAP; experiment: PACAP level determined by ELISA in RGC-5 cells; type: cell-based, mouse; settings: for positive effect on PACAP expression level: over 10 μM
[11] = tested on: PAC1-R in RGC-5 cells; type: cell-based, mouse; settings: 15 min; for PAC1-R level in RGC-5 cells (immunofluorescence) / nuclear translocation of PAC1-R in RGC-5 cells: 1 μM
[12] = tested on: PACAP promoter; experiment: PACAP promoter activity assay; type: cell-based, mouse; settings: RGC-5; for positive effect on PACAP’s promoter activity: over 10 μM
[13] = ref [20], [21]; cited from earlier work
[14] = tested on: PAC1-R promoter; experiment: PAC1-R promoter activity assay; type: cell-based, mouse; settings: RGC-5
[15] = tested on: PAC1-R; settings: cited from earlier work; remark: listed apart in the source
[16] = tested on: PAC1-R; settings: cited from earlier work; remark: listed apart in the source
[17] = ref [10]; cited from earlier work
[18] = target: T1, recombinant PAC1-EC1 protein; experiment: ITC
T1 chain: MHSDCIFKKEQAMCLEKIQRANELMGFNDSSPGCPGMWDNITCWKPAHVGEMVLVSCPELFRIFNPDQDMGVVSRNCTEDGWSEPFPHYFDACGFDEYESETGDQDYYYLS

[19] = RGC-5, 50 μM 2-bromopalmitate with 1 μM peptide

## GRKKRRQRRRP [TAT]
[1]
  nuclear translocation of M-PAC1-R (Cys25/Ala25): significantly weaker than that of the wild-type PAC1-R; also recorded: can not induce significant trafficking or aggregation
[2]; ref [19]
  binding to allosteric regulatory site: binds to the same allosteric regulatory site mainly through charge interaction
[3]
  binding signal from titration of TAT: no binding signal is detected
[4]
  nuclear translocation of PAC1R-eGFP: significantly detected
[5]
  ChIP-PCR band for PAC1-R promoter sequence: positive band
[6]; 24 h
  TUNEL signal (MPP-induced apoptosis): significantly reduced
[7]; 30 min
  PAC1-R expression by Western blot: increased positively with the concentrations
[7]; Western blot, 30 min
  PAC1-R truncated form (about 35 kDa): induced
[8]; RGC-5, 24 h, MTT
  protection against decrease of cell viability induced by MPP: significantly blocked
[9]
  ChIP-PCR band for PACAP promoter sequence: positive band
[10]; 0.1 μM–10 μM, 30 min
  expression level of PACAP (ELISA): significantly increase; also recorded: increased
[10]
  positive effect on PACAP expression level: decreased
[11]
  PAC1-R level in RGC-5 cells (immunofluorescence): increase the PAC1-R level
  nuclear translocation of PAC1-R in RGC-5 cells: induce significant nuclear translocation of PAC1-R
[12]; 0.01 μM–10 μM, 15 min
  promoter activity of PACAP: significantly enhanced
[12]; 0.1 μM–10 μM, 15 min
  promoter activity of PACAP: increased
[12]
  positive effect on PACAP’s promoter activity: decreased
[13]
  cytoprotective activities: significant cytoprotective activities
[14]; 0.1 μM–1 μM, 15 min
  promoter activity of PAC1-R: significantly enhanced

## PACAP38: form of PACAP, ligand of PAC1-R (HSDGIFTDSYSRYRKQMAVKKYLAAVLGKRYKQRVKNK; ends and bridges not checked; UniProt P18509 132-169, looked up)
[15]; compared with PACAP27, ref [2]
  activation of PAC1-R: significantly more complete and effective activity than PACAP27
[16]; ref [22], [23]
  PAC1-R’s own expression: up-regulate PAC1-R’s own expression
  nuclear translocation of PAC1-R: induce the nuclear translocation of PAC1-R

## PACAP(6-38): PAC1-R antagonist (FTDSYSRYRKQMAVKKYLAAVLGKRYKQRVKNK; ends and bridges not checked; UniProt P18509 137-169, looked up, fragment)
[15]; ref [15]
  antagonism of PAC1-R: full antagonist

## CCCCCCCCCCCCCCC(Br)C(=O)O (stereo not drawn) [2-bromopalmitate, reference compound]
[6]; 50 μM 2-bromopalmitate, TUNEL
  inhibition of anti-apoptotic activities of PACAP(28-38) and TAT: significantly inhibited
[7]; 50 μM 2-bromopalmitate with PACAP(28-38) or TAT, Western blot
  truncated forms of PAC1-R with molecular weight smaller than 35 kDa: decrease
[7]; 50 μM 2-bromopalmitate, 30 min, Western blot
  inhibition of PACAP(28-38)- or TAT-induced PAC1-R expression: inhibited
[10]; 50 μM 2-bromopalmitate, 30 min, ELISA
  inhibition of PACAP(28-38)- or TAT-induced PACAP expression: inhibited
[11]; [19]
  inhibition of nuclear translocation of PAC1-R induced by PACAP(28-38) or TAT: effectively inhibited
  inhibition of up-regulation of PAC1-R induced by PACAP(28-38) or TAT: effectively inhibited
[12]; 50 μM 2-bromopalmitate, 15 min
  inhibition of PACAP(28-38)- or TAT-induced PACAP promoter activity: significantly inhibited
[14]; 50 μM 2-bromopalmitate, 15 min
  inhibition of PACAP(28-38)- or TAT-induced PAC1-R promoter activity: significantly inhibited
[16]; ref [23]
  inhibition of oxidative stress-induced nuclear translocation and increase of PAC1-R expression: can inhibit

## pituitary adenylate cyclase-activating polypeptide (HSDGIFTDSYSRYRKQMAVKKYLAAVLGKRYKQRVKNK; ends and bridges not checked; UniProt P18509 132-169, looked up) [PACAP]
[17]
  therapeutic effect mediated by PAC1-R: significant therapeutic effect

## C[n+]1ccc(-c2ccccc2)cc1 [MPP, 1-methyl-4-phenylpyridinium, reference compound]
[6]; 24 h
  number of TUNEL-positive cells: increased the number of TUNEL-positive cells
[8]; 8 mM MPP, MTT assay
  apoptosis in RGC-5 cells: significant apoptosis
[8]; RGC-5, 8 mM MPP, 24 h, MTT, % of cells without MPP
  cells remaining viable after MPP: about 31%

## GKRYKQRVKNK [PACAP(28-38)]
[1]
  nuclear translocation of M-PAC1-R (Cys25/Ala25): significantly weaker than that of the wild-type PAC1-R; also recorded: can not induce significant trafficking or aggregation
[2]; ref [16], [17]
  binding to allosteric regulatory site: binds to the allosteric regulatory site through both conformational and charge interaction
[4]
  nuclear translocation of PAC1R-eGFP: significantly detected
[5]
  ChIP-PCR band for PAC1-R promoter sequence: positive band
[6]; 24 h
  TUNEL signal (MPP-induced apoptosis): significantly reduced
[7]; 30 min
  PAC1-R expression by Western blot: increased positively with the concentrations
[7]; Western blot, 30 min
  PAC1-R truncated form (about 35 kDa): induced
[8]; RGC-5, 24 h, MTT
  protection against decrease of cell viability induced by MPP: significantly blocked
[9]
  ChIP-PCR band for PACAP promoter sequence: positive band
[10]; 0.01 μM–10 μM, 30 min
  expression level of PACAP (ELISA): significantly increase
[10]; 0.1 μM–10 μM, 30 min
  expression level of PACAP (ELISA): increased
[10]
  positive effect on PACAP expression level: decreased
[11]
  PAC1-R level in RGC-5 cells (immunofluorescence): increase the PAC1-R level
  nuclear translocation of PAC1-R in RGC-5 cells: induce significant nuclear translocation of PAC1-R
[12]; 0.1 μM–10 μM, 15 min
  promoter activity of PACAP: significantly enhanced; also recorded: increased
[12]
  positive effect on PACAP’s promoter activity: decreased
[13]
  cytoprotective activities: significant cytoprotective activities
[14]; 0.1 μM–1 μM, 15 min
  promoter activity of PAC1-R: significantly enhanced
[14]; 0.1–100 μM, 15 min (legend of Figure 3B), *P<0.01 vs 0 μM
  promoter activity of PAC1-R: significantly enhanced

## GRKKRRQRRRP [TAT]
[18]
  Ka: 503000 M⁻¹

## GKRYKQRVKNK (ends and bridges not checked) [PACAP(28-38)]
[18]
  Ka: 635000 M⁻¹
